From PubChem BioAssay
The source made the active and inactive calls. Unless noted, how the calls were made is not given here.

Columns and labels:
[1] = target: Pantothenate synthetase (Mycobacterium tuberculosis (strain ATCC 25618 / H37Rv)) (UniProt P9WIL5); experiment: Recombinant Mtb pantothenate synthetase (PanC) inhibitors, coupled enzyme, confirmatory (AID 375); conditions: coupled enzyme assay; at 10 µM, stronger effect = higher value;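 further: 0% = full reaction with vehicle and 100% = no enzyme background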
Sequence of Pantothenate synthetase (Mycobacterium tuberculosis (strain ATCC 25618 / H37Rv)) (P9WIL5 whole entry, looked up): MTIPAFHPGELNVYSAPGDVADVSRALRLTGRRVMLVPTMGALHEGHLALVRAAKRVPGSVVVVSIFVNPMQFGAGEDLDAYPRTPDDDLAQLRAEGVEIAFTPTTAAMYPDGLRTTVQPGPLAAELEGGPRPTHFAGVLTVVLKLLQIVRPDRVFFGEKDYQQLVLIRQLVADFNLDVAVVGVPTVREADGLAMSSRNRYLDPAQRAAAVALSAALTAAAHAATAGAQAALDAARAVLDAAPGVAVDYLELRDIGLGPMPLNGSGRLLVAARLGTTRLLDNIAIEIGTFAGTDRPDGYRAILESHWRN

[2] = reducers of endogenous Her2 protein level, primary screen, SKBR3 breast tumor cells, AlphaScreen, ATP viability (AID 461;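 active means Her2 level under about 52% in both replicate screens, with viability over 70% of control, limit read from the data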;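 on Her2 level: lower value means less Her2 protein in the cells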;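 on viability: percent of carrier control wells set as 100% viability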); conditions: 18-24 h, measured here: SKBR3 viability, ATP luminescence, at 10 µM
[3] = target: Receptor tyrosine-protein kinase erbB-2 (Homo sapiens) (UniProt P04626); experiment: as above; conditions: 18-24 h, at 10 µM, stronger effect = lower value
Sequence of Receptor tyrosine-protein kinase erbB-2 (Homo sapiens) (P04626 whole entry, looked up): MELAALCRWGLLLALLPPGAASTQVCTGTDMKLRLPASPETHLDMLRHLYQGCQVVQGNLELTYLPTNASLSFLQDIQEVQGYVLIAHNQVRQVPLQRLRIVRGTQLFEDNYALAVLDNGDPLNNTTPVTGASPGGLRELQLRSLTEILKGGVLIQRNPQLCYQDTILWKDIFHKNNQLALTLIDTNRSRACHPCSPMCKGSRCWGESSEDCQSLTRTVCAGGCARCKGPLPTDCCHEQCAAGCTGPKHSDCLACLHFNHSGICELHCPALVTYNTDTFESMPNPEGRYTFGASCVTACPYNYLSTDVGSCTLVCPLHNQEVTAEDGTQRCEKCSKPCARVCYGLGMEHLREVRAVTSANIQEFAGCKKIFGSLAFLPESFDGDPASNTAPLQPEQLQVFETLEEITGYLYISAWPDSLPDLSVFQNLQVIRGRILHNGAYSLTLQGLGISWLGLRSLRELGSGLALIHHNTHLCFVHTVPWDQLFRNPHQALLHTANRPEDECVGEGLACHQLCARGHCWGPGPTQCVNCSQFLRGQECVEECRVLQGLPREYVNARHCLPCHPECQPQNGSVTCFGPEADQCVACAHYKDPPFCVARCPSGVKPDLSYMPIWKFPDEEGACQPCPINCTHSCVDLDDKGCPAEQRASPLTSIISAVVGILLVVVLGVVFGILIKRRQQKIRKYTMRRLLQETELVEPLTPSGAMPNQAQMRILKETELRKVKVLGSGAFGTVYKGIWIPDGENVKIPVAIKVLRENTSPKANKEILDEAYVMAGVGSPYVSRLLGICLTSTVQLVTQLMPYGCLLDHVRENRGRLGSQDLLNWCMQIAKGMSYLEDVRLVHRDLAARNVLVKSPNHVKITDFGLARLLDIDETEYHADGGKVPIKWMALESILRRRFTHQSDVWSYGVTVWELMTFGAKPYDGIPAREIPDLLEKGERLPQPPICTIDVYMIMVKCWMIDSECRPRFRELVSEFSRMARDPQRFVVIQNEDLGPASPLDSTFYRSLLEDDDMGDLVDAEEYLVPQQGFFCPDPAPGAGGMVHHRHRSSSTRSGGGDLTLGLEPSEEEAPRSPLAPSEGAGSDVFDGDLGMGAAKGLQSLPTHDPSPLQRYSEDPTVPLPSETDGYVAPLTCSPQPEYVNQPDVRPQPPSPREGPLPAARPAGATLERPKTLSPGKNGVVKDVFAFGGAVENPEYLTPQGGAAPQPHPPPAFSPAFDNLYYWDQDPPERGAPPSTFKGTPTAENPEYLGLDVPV

[4] = SK-BR-3 cell growth inhibitors, pilot screen, 24 h, human (AID 572;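 active means viability at or below 10% of carrier control in both of two separate runs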;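 further: compound exposure lasted between 18 and 24 h rather than exactly 24 h; 100% = carrier-treated control wells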); conditions: SK-BR-3 viability, CellTiter-Glo luminescence, at 10 µM, stronger effect = lower value
[5] = HUVEC growth inhibition – cell-based, human, primary screen (AID 575;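 active means viability at or below 30% in both replicate assays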;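 further: 100% = median of untreated cell wells with 0.1% DMSO on each plate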); conditions: HUVEC proliferation, CellTiter-Glo luminescence, 72 h; at 10 µM; stronger effect = lower value
Procedure, shortened: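 Test system: primary human umbilical vein endothelial cells. Quantity: 1250 cells/well. Compound: single 10 µM dose, 0.1% DMSO, from 5x medium stock. Timing: 72 h treatment at 37 °C. Detection: ATP-based CellTiter-Glo luminescent read. Benchmarks: vehicle and MePR control wells. Format: 384-well plates coated with collagen.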

[6] = growth inhibitors of H69AR lung tumor, primary screen, human, duplicate replicates (AID 580;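 active means viability at or under a set limit in both replicates, limit being median viability minus 3 SD, cut at about 48% in these data, passing the limit was not always enough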;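 further: 100% = mean luminescence of untreated wells and 0% = no signal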); conditions: H69AR lung tumor cells viability, ATP luminescence, 72 h; at 10 µM; stronger effect = lower value
[7] = reversal of MRP1-mediated doxorubicin resistance, pilot screen, H69AR cells, doxorubicin co-treatment (AID 601;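 active means viability loss from added drug above about 55%, and viability with drug at most 40%, in both replicates, limit read from the data, passing the limit was not always enough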); conditions: CellTiter-Glo, 72 h, at 10 µM; for differential viability (reversal): stronger effect = higher value
[8] = 384-well plate pilot, post-Golgi transport modulator project, inhibition of yeast transport mutant growth (AID 636; in the data active means inhibition above about 31%); conditions: absorbance 615 nm, about 18 h, stronger effect = higher value
[9] = growth suppression of yeast trafficking mutant, preliminary HTS, modulators of trafficking downstream of Golgi apparatus project, 1536-format plate, OD 615 nm (AID 637; in the data active means inhibition above about 30%); conditions: yeast transport mutant growth, absorbance 615 nm, 18 h; stronger effect = higher value
[10] = H69AR cells + 2 uM doxorubicin, measured here: viability with 2 uM doxorubicin, stronger effect = lower value
[11] = H69AR cells, compound alone cytotoxicity

Structure (SMILES) | inhibition [1] | viability [2] [%] | Her2 level [3] | viability [4] | viability [5] | viability [6] | differential viability (reversal) ([7]; H69AR cells + 2 uM doxorubicin) | viability [7, 10] [%] | viability [7, 11] [%] | inhibition [8] | inhibition [9]
CCN1c2nc3c(C)cccn3c(=O)c2CC2(C(=O)N(C)C(=O)N(C)C2=O)C1C (stereo not given) | 0% (inactive) | 101 | 94.5% (inactive) | 101% (inactive) | 88.9% (inactive) | 91.4% (inactive) | 4.38% (inactive) | 87 | 91.4 | -4.59% (inactive) | -2.13% (inactive)
Cc1ccc(-c2nc(CS(=O)CC(=O)N3CCC4(CC3)OCCO4)c(C)o2)cc1 (stereo not given) | 0% (inactive) | 92.5 | 99% (inactive) | 92.5% (inactive) | 96.4% (inactive) | 85.1% (inactive) | -10.6% (inactive) | 95.7 | 85.1 | -4.42% (inactive) | -0.79% (inactive)
O=C(Cn1c2c(c(-c3ccccc3Cl)cc1=O)CCC2)N1CCC2(CC1)OCCO2 | 6% (inactive) | 102 | 115% (inactive) | 102% (inactive) | 108% (inactive) | 96.8% (inactive) | -15.4% (inactive) | 112 | 96.8 | -1.18% (inactive) | -6.61% (inactive)
CC1CCN2c3nc4ccccn4c(=O)c3CC3(C(=O)N(C)C(=O)N(C)C3=O)C2C1 (stereo not given) | 0% (inactive) | 101 | 72.5% (inactive) | 101% (inactive) | 93% (inactive) | 93.5% (inactive) | -8.53% (inactive) | 102 | 93.5 | -1.32% (inactive) | 1.64% (inactive)
O=C(COc1ccc2ccccc2c1)N1CCN(C2CCN(Cc3ccccc3)CC2)CC1 | 0% (inactive) | 93 | 92% (inactive) | 93% (inactive) | 62.5% (inactive) | 99.8% (inactive) | 3.83% (inactive) | 96 | 99.8 | -0.13% (inactive) | 1.8% (inactive)
